Assay outcomes: PubChem BioAssay, several laboratories
RanGTP-Imp inh – disruptors of Ran-importin-beta complex formation – biochemical, FRET, CFP-Ran, YFP-importin-beta, homogeneous, primary screen | cell-free CFP-Ran/YFP-importin-beta FRET ratio | inhibition, % (concentration not given with the values) | actives 1.1% (n = 300,000);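 active means more than half of the replicate wells show a fall in the fluorescence ratio signal beyond about 16%, limit read from the data, passing the limit was not always enough; inconclusive means exactly half of the replicate wells pass the set limit; inactive means fewer than half of replicates pass the limit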
Runt-SMMHC FRET – Runt domain-CBFb-SMMHC interaction inhibition. Cerulean-Runt/Venus-CBFb-SMMHC FRET ratio 530/480, 1 h. actives 0.74% (n = 220,000). Q01196+Q13951. inhibition, % at 20 µM;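 active means mean inhibition across duplicate retests at 20 µM reaching about 50%, limit read from the data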;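 further: inhibitors lower the FRET ratio by blocking Runt binding to CBFb-SMMHC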
Target sequence (Q01196 whole entry, looked up, the tested form may be a part): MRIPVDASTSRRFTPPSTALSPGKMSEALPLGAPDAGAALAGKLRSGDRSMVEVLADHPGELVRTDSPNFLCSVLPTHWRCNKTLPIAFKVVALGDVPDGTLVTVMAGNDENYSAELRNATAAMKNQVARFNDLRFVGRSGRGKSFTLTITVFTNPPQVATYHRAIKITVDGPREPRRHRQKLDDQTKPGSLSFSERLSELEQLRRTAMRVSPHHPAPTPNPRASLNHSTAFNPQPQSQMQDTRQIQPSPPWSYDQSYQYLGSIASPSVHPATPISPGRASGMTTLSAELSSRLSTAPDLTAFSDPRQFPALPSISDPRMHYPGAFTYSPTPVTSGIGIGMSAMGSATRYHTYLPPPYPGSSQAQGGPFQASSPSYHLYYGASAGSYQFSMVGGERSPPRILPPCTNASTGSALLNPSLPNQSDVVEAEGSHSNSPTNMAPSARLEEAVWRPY
Target sequence (Q13951 whole entry, looked up, the tested form may be a part): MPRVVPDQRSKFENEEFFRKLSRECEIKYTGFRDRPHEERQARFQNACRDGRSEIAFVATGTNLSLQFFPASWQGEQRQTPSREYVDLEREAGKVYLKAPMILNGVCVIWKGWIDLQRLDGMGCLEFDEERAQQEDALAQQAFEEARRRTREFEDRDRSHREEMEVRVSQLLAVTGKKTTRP
VIM-2 inh – blocks Pseudomonas aeruginosa VIM-2 metallo-beta-lactamase | AID 1527 | purified VIM-2, nitrocefin hydrolysis, epi-absorbance fluorescence | inhibition, % at 5.6 µM | actives 0.89% (n = 290,000);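 active means inhibition above the mean of all tested compounds plus 3 SD, cutoff set per screening run, cut at about 7.5% in these data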;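 further: red hydrolysis product quenches plate fluorescence so inhibitors raise well fluorescence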
Runt-CBFb FRET – blocks binding of human RUNX1 Runt domain to CBFb. Q01196+Q13951. Cerulean-Runt/Venus-CBFb FRET ratio 530/480, 1 h. inhibition, % at 20 µM. actives 0.46% (n = 220,000);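 active means inhibition over about 50% at 20 µM in the single-dose screen, limit read from the data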
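Measured by: fluorescence energy transfer, 422 nm excitation, 530/480 nm emission; Assay system: Cerulean-Runt domain; Medium: Tris pH 7.5 buffer with BSA; Measure: loss of energy transfer signal; Controls: 5 µM unlabeled CBFb as full-inhibition high control; Incubation: protein complex preformed 1 h, compound exposure 1 h, room temperature, dark.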
IMP-1 inhibitor – blocks Pseudomonas aeruginosa IMP-1 metallo-beta-lactamase | purified IMP-1, nitrocefin hydrolysis, epi-absorbance fluorescence | inhibition, % at 5.6 µM | actives 0.45% (n = 290,000) | AID 1556;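 active means inhibition above the mean plus 3 SD of all compounds in the same screening run, cut at about 4.5% in these data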
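System: purified recombinant IMP-1 beta-lactamase. Medium: Zinc- and detergent-supplemented HEPES buffer, pH 7.1. Compound: one 5.6 µM dose […]. Schedule: 15 min preincubation plus 25 min reaction at 25 °C. Technique: Epi-absorbance fluorescence, 480 nm excitation, 530 nm emission.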
Numbers stand for hits; n = inactive; u = inconclusive; x = no result given. An excerpt weighted towards active compounds, which were near 2.6% of everything screened.

SMILES | RanGTP-Imp inh | Runt-SMMHC FRET | VIM-2 inh | Runt-CBFb FRET | IMP-1 inhibitor
CCOc1cc(-c2cc(-c3ccc(N)cc3)nc(N)c2C#N)ccc1O | 48 | 80 | n | n | n
COCC(=O)N1CCCC(N(C)CCc2ccc(OC)c(OC)c2)C1 (stereo not given) | n | x | n | x | 8.0
Cc1ccc(C)c2nc3sc(C(=O)O)cc3cc12 | n | n | 9.6 | n | n
CC(C)(C)Nc1c2ccccc2nc2ccccc12 | 28 | x | n | x | n
COC(=O)CSc1ncnc2c1cnn2Cc1ccccc1 | n | n | n | n | n
COc1ccc(Oc2coc3cc(O)ccc3c2=O)cc1 | n | x | n | x | 25
CCn1c(COc2ccccc2)nnc1SCC(=O)Nc1ccc(N2CCOCC2)cc1 | n | x | n | x | n
C=CCn1cnc2c(oc3ccccc32)c1=O | n | x | n | x | n
CC1(CCCN2C(=O)c3ccccc3C2=O)OCCO1 | n | x | x | x | x
N#Cc1cc2cc3c(cc2nc1SCC(=O)N1CCOCC1)OCO3 | n | x | n | x | n
COc1ccc(C)cc1NC(=O)c1cc2c(=O)n3ccccc3nc2n1C | x | 92.5 | n | n | n
CN(C)CCCN1C(=O)c2oc3ccc(Cl)cc3c(=O)c2C1c1cccnc1 (stereo not given) | n | n | n | n | 6.4
COc1cc(Cn2c(N)c(C#N)c3nc4ccccc4nc32)cc(OC)c1 | 38 | 113 | n | 72 | n
CCN(Cc1ccccc1)c1ccc(/C=N/NC(=S)NC(C)C)cc1 | n | n | n | n | n
CCOCCCn1c(=NC(=O)c2cccs2)c(C#N)cc2c(=O)n3cccc(C)c3nc21 | 121 | 81 | n | 76 | n
COC(=O)c1cccc(/C=N/NC(N)=S)c1O | 42 | 84 | n | n | n
C/C=C/C=C\C(=O)Nc1cccc(C2=NOC3(C2)C[C@@H](C(N)=O)N(C(=O)c2cc([N+](=O)[O-])cc([N+](=O)[O-])c2)C3)c1 (stereo not given in full) | n | n | x | n | x
CC(Oc1ccc2c(-c3ccccc3)cc(=O)oc2c1)C(=O)NCCCn1ccnc1 (stereo not given) | n | x | n | x | n
O=C(Nc1ccc(Cl)cc1)N1CCN(c2ccccc2)CC1 | n | n | n | n | n
O=c1c(/C=C(\O)c2ccccc2)nc2ccccc2n1-c1ccccc1 | 71.6 | n | n | n | n
Cc1ccc(OCC(=O)N(C)CC(=O)Nc2cccc(F)c2)cc1 | n | x | n | x | n
CCNc1nc(C)c(CN(C(C)=O)c2ccccc2)nc1C#N | n | 91 | n | n | n
CNc1oc(-c2cccs2)nc1C#N | n | n | n | n | n
Cc1cccn2c(=O)c3cc(C(N)=S)c(=N)n(CCCOC(C)C)c3nc12 | 173.9 | 65.3 | n | 56.8 | n
CN1/C(=C\C(=O)c2ccco2)C(C)(C)c2ccccc21 | n | 79.1 | n | n | n
SMILES | RanGTP-Imp inh | Runt-SMMHC FRET | VIM-2 inh | Runt-CBFb FRET | IMP-1 inhibitor
COc1ccccc1Oc1coc2cc(O)ccc2c1=O | n | n | n | n | n
CCCc1cc(=O)oc2cc(OCC(=O)NCc3cccs3)ccc12 | n | n | n | n | n
CN(Cc1c(O)ccc2c1oc(=O)c1ccccc12)C1CCCCC1 | n | n | 8.7 | n | n
CSc1nsc(/C=C/Nc2ccc(C)c(C)c2)c1C#N | 33 | n | n | n | n
O=C(O)c1ccccc1C(=O)Nc1ccccn1 | n | n | n | n | n
CN(C(=O)CN1C(=O)C2C3CC(C(Br)C3Br)C2C1=O)C1CCCCC1 (stereo not given) | n | x | n | x | n
COc1ccc(-c2cc(C(=O)Nc3cc(Cl)ccc3O)no2)cc1 | n | x | n | x | 24.9
COC1=C(Nc2ccc(C)cc2)C(=O)c2ccccc2C1=O | n | n | n | n | n
Cc1c(N)ccc(-n2nc3ccccc3n2)c1C | n | x | x | x | x
CCOC(=O)c1c(/N=C/N(C)C)sc(C=O)c1-c1ccccc1 | n | 134.4 | n | 102.9 | n
O=C(Nc1ccccc1)c1ccc2nc(-c3ccco3)c(-c3ccco3)nc2c1 | 35.9 | n | n | n | n
O=C(Cn1cnc(S(=O)(=O)N2CCCCC2)c1)Nc1ccc(OC(F)(F)F)cc1 | n | x | n | x | n
CCN(CC(=O)Nc1ccc(NC(C)=O)cc1)CC(=O)Nc1ccc(Cl)c(Cl)c1 | n | x | n | x | 5.9
COc1cccc(C(=O)Nc2cccc(-c3ccc4nncn4n3)c2)c1OC | n | n | n | n | n
COc1ccc(Cn2c(=N)c(C(=O)NCC3CCCO3)cc3c(=O)n4ccccc4nc32)cc1 (stereo not given) | 23 | x | 9.2 | x | n
O=C(O)C1CCN(S(=O)(=O)c2ccc(N3CCC(O)CC3)c([N+](=O)[O-])c2)CC1 | n | x | n | x | n
O=S(=O)(c1ccc(Oc2ccc(S(=O)(=O)N(CCO)CCO)cc2)cc1)N(CCO)CCO | n | n | n | n | n
COc1ccc(NC(=O)c2cc3c(=O)n4ccccc4nc3n2C)c(OC)c1 | n | n | n | x | n
Cc1ccc(C)c(C2NC(=O)c3ccccc3N2)c1 (stereo not given) | n | n | n | n | n
Oc1c(CN2CCN(c3ccccn3)CC2)cc(Cl)c2cccnc12 | 23.9 | n | n | n | n
CN(C(=O)c1cncc(Br)c1)C1C2CC3CC(C2)CC1C3 (stereo not given) | n | x | n | x | n
COc1cccc(-c2nn(C)c3sc(C(=O)NCc4ccc(C)o4)cc23)c1 | n | n | n | n | 4.7
CCc1ccc(OCC(=O)N(Cc2cccs2)C2CCS(=O)(=O)C2)cc1 (stereo not given) | n | x | n | x | n
O=S(=O)(c1ccc(N2CCC(c3ccc(Cl)cc3)=N2)cc1)N(CCO)CCO | u | 108 | n | n | n
O/N=C(\c1ccccc1)C(O)c1ccccc1 (stereo not given) | n | x | n | x | n
SMILES | RanGTP-Imp inh | Runt-SMMHC FRET | VIM-2 inh | Runt-CBFb FRET | IMP-1 inhibitor
COc1ccc(N=CC=C2OC(C)(C)C(C)(C)O2)cc1OC | 15 | n | n | n | n
N=C1/C(=C\c2coc3ccccc3c2=O)C(=O)N=C2SC(c3ccncc3)=NN12 | n | n | n | n | n
Cc1cccn2c(=O)c3cc(C(=O)NCC4CCCO4)c(=N)n(C4CCCC4)c3nc12 (stereo not given) | 186.6 | x | 11.0 | x | n
CCN(CC)S(=O)(=O)c1cccc(C(=O)N/N=C2\CC(=O)CC(C)(C)C2)c1 | n | n | n | n | n
Cc1ccc2nc(Nc3ccc4[nH]c(=O)[nH]c4c3)c(-n3nc(C)cc3C)nc2c1 | 40 | n | n | n | n
C=CCn1c(O)c(N=O)c2ccccc21 | n | n | n | n | n
Cc1ccc2[nH]c(=O)c(C(c3nnnn3Cc3ccccc3)N3CCc4ccccc43)cc2c1 (stereo not given) | 20.1 | n | n | n | n
O=S(=O)(Nc1ccccc1N1CCCCC1)c1ccc(F)cc1 | n | n | n | n | 4.7
N=C1C(=O)OCC1c1ccccc1NC(=O)CN1CCOCC1 (stereo not given) | 41 | n | n | n | n
